High-throughput results (PubChem)
procasp7 counter = counter-screen: procaspase-7 (human) activation; P55210; activation, % at 8.5 µM; 0.093% of 330,000 active; recombinant procaspase-7, Ac-DEVD-pNA absorbance 405 nm; D23A/D198A/D206A triple mutant, cannot self-cleave; scale: DMSO 0, 5 µM enzyme 100;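 active = percent activation above the screen-wide mean plus 3 SD, cut at about 25% in these data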
Target sequence (P55210 whole entry D23A/D198A/D206A): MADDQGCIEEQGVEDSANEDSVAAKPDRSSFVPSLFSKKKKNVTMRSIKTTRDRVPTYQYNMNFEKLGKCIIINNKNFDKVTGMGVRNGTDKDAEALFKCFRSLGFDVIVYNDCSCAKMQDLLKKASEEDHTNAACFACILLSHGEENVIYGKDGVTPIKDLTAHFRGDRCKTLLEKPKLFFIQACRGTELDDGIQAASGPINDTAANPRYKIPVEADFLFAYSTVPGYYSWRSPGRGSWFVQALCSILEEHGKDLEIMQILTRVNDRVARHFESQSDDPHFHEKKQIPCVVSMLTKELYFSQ
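Assay system: Uncleavable procaspase-7 mutant enzyme | Input: 2 µM procaspase-7 mutant as dispensed | Timing: 1 h compound preincubation, 2 h substrate cleavage, 25 °C | Repeats: One well per compound | Control set: DMSO wells as 0%, DMSO with 5 µM added PC-7 as 100% | Technique: Epi-absorbance of released pNA at 405 nm, two timepoints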
aDG glyco up = increases alpha dystroglycan glycosylation. Pro5-aDG cells, alpha-DG glycosylation AlphaScreen (IIH6); 0% Pro5, 100% B10-LARGE cell signal. activation, % at 10 µM. 0.22% of 360,000 active;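 active = activation of at least 8% versus controls, or a plate z-score of at least 8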;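 also: Pro5 are CHO cells carrying HIG-tagged alpha-DG that lacks glycosylation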
GRK2 inh = inhibitors of human GRK2 displacing RNA aptamer; P25098; bead flow cytometry, FAM-aptamer displacement from GRK2; inhibition of aptamer binding, % at 10 µM; 0.59% of 330,000 active;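 active = inhibition of aptamer binding above 40%, roughly 3 SD of noise, on plates passing a quality check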;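 also: median bead fluorescence of bound FAM aptamer so fluorescent compounds give negative values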
CaV13 FRET inh = Primary screen for inhibitors of IQ motif and Ca2+-dependent inactivation inhibitor domain binding in CACNA1D, Förster resonance energy transfer in living cells, … | HEK cells, CFP/YFP FRET ICDI-IQ, plate reader, 10 min; percent FRET-ratio fall versus neutral wells | 0.098% of 340,000 active | inhibition, % at 12.3 µM | AID 743397;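 active = mean replicate inhibition of at least 30% and at least 1% of replicates passing that level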
T cell HTS = T cell immune modulators affecting CD8 T cell-vesicle binding; 2C CD8+ T cell-vesicle binding, flow cytometry; hits give low values; response (vesicle binding), % at 7 µM; 0.068% of 330,000 active; AID 2052;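 active = response, share of CD8 T cells binding vesicles, and their 90th percentile fluorescence all below set limits, cut at about 80% in these data, passing the limit was not always enough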;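 also: values below 100% mean blocked vesicle binding to the CD8+ T cells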
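Test system: purified 2C TCR transgenic mouse naive CD8+ T cells. Probe or stimulus: QL9-peptide-loaded Drosophila micro-vesicles bearing Ld, ICAM-1 and B7-1. Incubation: binding step 1.5 h, 37 °C, antibody labelling 20 min, ice. Measured by: flow cytometry of vesicle-bound cells.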
proCasp3 act = activators of human procaspase-3; P42574; recombinant procaspase-3 D3A, Ac-DEVD-pNA absorbance 405 nm; activation, % at 8.5 µM; 0.11% of 330,000 active; AID 463141;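 active = activation above the mean of all tested compounds plus 3 SD, cut at about 21% in these data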
Target sequence (P42574 whole entry D9A/D28A/D175A): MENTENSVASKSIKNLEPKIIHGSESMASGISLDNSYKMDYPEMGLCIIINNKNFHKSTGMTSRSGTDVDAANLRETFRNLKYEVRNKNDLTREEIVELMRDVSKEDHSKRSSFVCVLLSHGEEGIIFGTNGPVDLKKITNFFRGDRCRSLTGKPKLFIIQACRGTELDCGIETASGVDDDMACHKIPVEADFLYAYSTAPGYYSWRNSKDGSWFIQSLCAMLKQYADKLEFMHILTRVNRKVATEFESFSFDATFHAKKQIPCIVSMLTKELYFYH
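Assay system: Procaspase-3 D3A mutant, all three cleavage aspartates alanine. Buffer or medium: Zinc-free HEPES saline buffer with Triton X-100. Times: 1 h compound preincubation, 2 h substrate hydrolysis at 25 °C. Measured by: 405 nm absorbance of p-nitroaniline, reads at 0 and 120 min. Read-out basis: percent activation relative to control range. Replicates: singlicate.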
PC3 dual counter = activates human procaspase-3, dual activator counter-screen; shares compounds with procasp7 counter; recombinant PC-3 D3A, Ac-DEVD-pNA absorbance 405 nm; aspartates 9, 28, 175 changed to alanine; 100% = enzyme control; activation, % at 8.5 µM; 290 tested, under 10 active; AID 493114;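 active = mean percent activation across triplicates above a set limit taken from the earlier primary procaspase-3 screen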
PC7 dual conf = confirmation of dual procaspase activators: human procaspase-7 activation; shares compounds with procasp7 counter; recombinant procaspase-7, Ac-DEVD-pNA absorbance 405 nm; D23A/D198A/D206A mutant that cannot self-cleave; 290 tested, under 10 active; activation, % at 8.5 µM;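 active = mean activation above a set limit carried over from the earlier primary screen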
Numbers stand for hits; i = inactive; nt = not tested or not shown. Only some compounds are listed: those with a hit (about 1.1% of all), similar ones and a draw of the others.

SMILES	procasp7 counter	aDG glyco up	GRK2 inh	CaV13 FRET inh	T cell HTS	proCasp3 act	PC3 dual counter	PC7 dual conf
COc1ccc(C2CC(c3ccccc3)=NN2c2ccc(S(N)(=O)=O)cc2)cc1OC (stereo not drawn)	26	i	i	i	i	i	i	i
c1ccc(C2=NN(c3ccccc3)CC2)cc1	39	i	i	i	i	36	i	i
O=c1c(-c2nc3ccccc3s2)cccn1Cc1ccccc1	56.0	i	i	i	i	i	i	i
Nc1c(S(=O)(=O)c2cccs2)c2nc3ccccc3nc2n1Cc1cccs1	77.7	i	i	nt	i	81.6	i	i
COC(=O)[C@]12C[C@H](CC(=O)NCc3ccc(OC)c(OC)c3)C(=O)N(Cc3ccccc3)C1=C[C@H](C1CCCC1)O[C@@H]2C	nt	nt	nt	i	nt	nt	nt	nt
O=C(CCCN1C(=O)/C(=C\c2cccs2)SC1=S)Nc1ccc(O)cc1C(=O)O	i	i	i	i	i	i	nt	nt
CC1CCN(C(=O)CCc2ccc(Oc3cc([N+](=O)[O-])cc([N+](=O)[O-])c3)cc2)CC1	i	i	i	i	i	i	nt	nt
NS(=O)(=O)c1ccc(N2N=C(c3ccccc3)CC2c2cccc(Br)c2)cc1 (stereo not drawn)	32	i	i	i	nt	29	i	i
CSc1ccc(CN(C)C(=O)COc2ccc(C(=O)c3ccccc3)cc2)cc1	i	i	i	i	i	i	nt	nt
Cc1cccc(S(=O)(=O)Nc2ccc(-c3nc4ccc(C)cc4s3)cc2)c1	43	i	i	i	i	23	i	i
COc1ccc(-c2cc3nc(-c4ccccc4)cc(N4CCC(O)CC4)n3n2)cc1	32	i	i	i	i	i	i	i
O=C(NCCCCc1ccccc1)Nc1ccc(F)cc1	i	i	i	i	i	i	nt	nt
CCOc1cccc(OCCOc2ccc(C(=O)c3ccccc3)cc2)c1	26	i	i	i	i	i	i	i
CCc1ccc(OCC(=O)N/N=C/c2cc([N+](=O)[O-])ccc2N2CCCCCC2)cc1	i	i	i	i	i	i	nt	nt
COC(=O)c1ccc(OS(=O)(=O)N(C)C)cc1	i	i	i	i	i	i	nt	nt
C[C@H]1[C@H](c2ccccc2)Oc2cccc(NCCc3ccccc3)c2S(=O)(=O)N1Cc1cccc(Cl)c1	nt	nt	nt	i	nt	nt	nt	nt
COc1cc(-n2c(=O)c3ccccc3n(Cc3cccnc3)c2=O)cc(OC)c1OC	27	i	i	i	i	i	i	i
O=C(N[C@H](Cc1ccccc1)C(=O)NCc1ccc2c(c1)OCO2)[C@H]1O[C@@H](n2ccc(=O)[nH]c2=O)[C@H](O)[C@@H]1O	nt	nt	nt	i	nt	nt	nt	nt
NC(=O)c1nsc(C(=O)N(c2ccccc2)C(C(=O)NCc2ccc(F)cc2)c2ccc(O)cc2)c1N (stereo not drawn)	157	i	i	i	i	i	i	i
COC(=O)c1ccc(CNC(=O)[C@@H]2CCCN2S(=O)(=O)c2ccccc2F)cc1	26	i	i	i	i	i	i	i
CCC(=O)Nc1ccc(-c2nn3c(C)nnc3s2)cc1C	i	i	i	i	i	i	nt	nt
CCc1ccc(-n2nc3cc(C)c(N)cc3n2)cc1	28	i	i	i	i	35	i	i
COC(=O)c1cccc(N(CC(=O)NC2CCCC2)C(=O)CCC(=O)Nc2cc(C)on2)c1	57	i	i	i	i	i	i	i
CCN(CC)c1ccc(-c2c(C#N)c(N)nc(OC)c2C#N)cc1	27	i	i	i	i	60	i	i
COc1ccc(CNC(=O)C(c2ccc(C)o2)N(C(=O)c2snc(C(N)=O)c2N)c2ccccc2OC)cc1 (stereo not drawn)	26	i	i	i	i	i	i	i
SMILES	procasp7 counter	aDG glyco up	GRK2 inh	CaV13 FRET inh	T cell HTS	proCasp3 act	PC3 dual counter	PC7 dual conf
Cc1ccc(Oc2nc3c(C)cccn3c(=O)c2/C=C(\C#N)C(N)=O)cc1	46	i	i	i	i	22	i	i
CCOC(=O)Cc1nc2ccccc2[nH]1	79	i	i	i	i	i	i	i
CN(C)c1nc(-c2cccs2)cc(C(F)(F)F)c1C#N	39.0	i	i	i	i	i	i	i
Fc1cccc(-c2cc3nc(-c4ccccc4)cc(N4CCC5(CC4)OCCO5)n3n2)c1	30	i	i	i	i	22	i	i
C=CCSc1nnc(-c2cc3c(s2)-c2ccccc2CC3)o1	28	i	i	i	i	i	i	i
COc1cc(N2C[C@@]3(O)CC[C@@H](O)[C@@H](OC)[C@@H]3[C@@](C)(O)[C@@H]2CC=C(C)C)cc(OC)c1OC	nt	nt	nt	i	nt	nt	nt	nt
Cc1ccc(Cn2cccc(-c3nc4ccccc4s3)c2=O)cc1	43.2	i	i	i	i	i	i	i
CCCN1CCc2c(sc(NC(=O)c3ccc(S(=O)(=O)N4CCCC4)cc3)c2C(N)=O)C1	i	i	i	nt	i	i	nt	nt
COc1cccc(NC(=O)CN2C(=O)COc3ccc(S(=O)(=O)N4CCOCC4)cc32)c1	i	i	i	i	i	i	nt	nt
Cc1cccc2cc3c(NC(=O)C(C)(C)C)nn(CC(C)C)c3nc12	35.3	i	i	i	i	36.3	i	i
O=C(NCCN1CCOCC1)C(=O)c1c[nH]c2ccccc12	30.4	i	i	i	i	i	i	i
CN1C(=O)CSc2ccc(NC(=O)N3CCN(c4ccccn4)CC3)cc21	i	i	i	i	i	i	nt	nt
C[C@H](O)[C@@H]1C(=O)N2CCc3c([nH]c4cccc(-c5ccccc5)c34)[C@@H]2C[C@@H]1N(C)C(=O)C1CCCCC1	nt	nt	nt	i	nt	nt	nt	nt
COc1ccccc1NC(=O)Nc1cccc(NC(C)=O)c1	74	i	i	i	i	i	i	i
Cc1cccc(Oc2nc(-c3ccccn3)nc3ccccc23)c1	i	i	i	i	i	i	nt	nt
CCCCOCCCNC(=O)C[C@H]1C[C@@]2(C(=O)OC)C(=C[C@H](C(C)(C)C)O[C@@H]2C)N(Cc2ccc3c(c2)OCO3)C1=O	nt	nt	nt	i	nt	nt	nt	nt
Cc1[nH]nc2c1C(c1c[nH]c3ccccc13)C(C#N)=C(N)O2 (stereo not drawn)	29	i	i	i	i	i	i	i
